{"data": "Measurements from different studies", "EPHX2": "Bifunctional epoxide hydrolase 2 (EPHX2, Homo sapiens, UniProt P34913)", "Dhodh": "Dihydroorotate dehydrogenase (quinone), mitochondrial (Dhodh, Mus musculus, UniProt O35435)", "ESR2": "Estrogen receptor beta (ESR2, Homo sapiens, UniProt Q92731)", "note": "Compare with care: the assays were run in different laboratories. pEC50, pIC50, pKi: −log10 of the molar value."}
{"SMILES": "C=CCN=C=S", "target": "EPHX2", "observed": "enzyme activity", "mode": "inhibitor", "technique": "fluorescence", "quantity": "pIC50", "value": 4.94}
{"SMILES": "O=C(Nc1ccc(-c2ccc3ncccc3c2)cc1)C1CCN(S(=O)(=O)c2ccccc2Cl)CC1", "target": "EPHX2", "observed": "enzyme activity", "mode": "inhibitor", "technique": "fluorescence", "quantity": "pIC50", "value": 8.27}
{"SMILES": "CC[C@@](N)(c1cnc(C(F)(F)F)c(Cl)c1)c1c2ncn(C3CC3)c(=O)c2nn1C", "target": "Dhodh", "observed": "enzyme activity", "mode": "inhibitor", "technique": "absorbance", "quantity": "pIC50", "value": 5.17}
{"SMILES": "C[C@@H]1O[C@@H](O[C@@H]2[C@@H](O)[C@H](OCCc3ccc(O)c(O)c3)O[C@H](CO)[C@H]2OC(=O)/C=C/c2ccc(O)c(O)c2)[C@H](O)[C@H](O)[C@H]1O", "target": "Aldo-keto reductase family 1 member B1 (AKR1B1, Homo sapiens, UniProt P15121)", "observed": "enzyme activity", "mode": "inhibitor", "quantity": "pIC50", "value": 5.93}
{"SMILES": "N[C@@H](Cc1ccccc1)C(=O)O", "target": "Intestinal-type alkaline phosphatase (ALPI, Bos taurus, UniProt P19111)", "observed": "enzyme activity", "mode": "inhibitor", "quantity": "pIC50", "value": 4.11}
{"SMILES": "O=C1CC[C@H](N2Cc3cc(N4CCN(CC5CCN(c6ccc([C@@H]7c8ccc(O)cc8CC[C@@H]7c7ccccc7)cc6)CC5)CC4)ccc3C2=O)C(=O)N1", "target": "ESR2", "observed": "ligand displacement", "technique": "radioligand", "quantity": "pIC50", "value": 8.30}
{"SMILES": "Oc1ccc2c3c(cnc2c1)-c1ccc(C(F)(F)F)cc1O[C@@H]3c1ccc(OCCN2CC(CF)C2)cc1", "target": "ESR2", "observed": "ligand displacement", "technique": "radioligand", "quantity": "pKi", "value": 9.96}
{"SMILES": "C[C@H]1CCC[C@@]2(C)CCCC[C@]12O", "target": "OR11A1 (Homo sapiens, UniProt Q9GZK7)", "observed": "cAMP", "mode": "agonist", "technique": "luciferase", "quantity": "pEC50", "value": 4.55}
{"SMILES": "C[S+]([O-])CCCCN=C=S (stereo not drawn)", "target": "EPHX2", "observed": "enzyme activity", "mode": "inhibitor", "technique": "fluorescence", "quantity": "pIC50", "value": 5.44}
{"SMILES": "O=C(Nc1ccc(-c2cccc3ncccc23)cc1)C1CCN(S(=O)(=O)c2ccccc2Cl)CC1", "target": "EPHX2", "observed": "enzyme activity", "mode": "inhibitor", "technique": "fluorescence", "quantity": "pIC50", "value": 8.77}
{"SMILES": "Cn1nc2c(=O)n(C3CC3)ncc2c1[C@](O)(c1cnc(C(F)(F)F)c(Cl)c1)C(F)(F)F", "target": "Dhodh", "observed": "enzyme activity", "mode": "inhibitor", "technique": "absorbance", "quantity": "pIC50", "value": "< 4.52"}
{"SMILES": "O=c1c(O)c(-c2ccc(O)c(O)c2)oc2cc(O)ccc12", "target": "Dual specificity mitogen-activated protein kinase kinase 4 (MAP2K4, Homo sapiens, UniProt P45985)", "observed": "enzyme activity", "mode": "inhibitor", "technique": "ADP detection", "quantity": "pIC50", "value": 5.54}
